Hits are enriched below; roughly 1.8% of the tested compounds scored in any of these assays.
S1P2 blocker: blocks the human S1P2 receptor. O95136. cell-based S1P2 antagonist assay, inhibition at 5 uM. inhibition, % at 5 µM. 0.21% of 97,000 active; in the data active means inhibition above about 45%;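 further: CRE beta-lactamase reporter cells expressing human S1P2 stimulated with S1P; 0% = agonist at EC80 alone and 100% = agonist plus reference antagonist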
HIV Rev-RRE inh: disrupts HIV-1 Rev binding to RRE RNA. P05866. Rev peptide-RRE RNA binding, FRET. inhibition, % at 8 µM. 0.79% of 97,000 active;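 active means inhibition above the screen-wide mean plus 3 SD, cut at about 35% in these data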;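 further: 0% = median DMSO wells and 100% = median Neomycin B control wells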
Target sequence (P05866 whole entry, looked up): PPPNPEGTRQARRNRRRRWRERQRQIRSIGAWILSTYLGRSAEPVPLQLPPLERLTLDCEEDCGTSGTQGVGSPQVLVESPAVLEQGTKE
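Material: labelled RRE RNA duplex and labelled Rev peptide / Buffer or medium: HEPES pH 7.5 salt buffer with EDTA / Compound dosing: single point, 8 µM final nominal compound concentration / Benchmarks: DMSO low control, neomycin B high control / Timing: 5 min preincubation and 15 min binding, 25 °C / Technique: FRET fluorescence readout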
GALR2 blocker: antagonists of human galanin receptor 2 (GALR2). O43603. GALR2-expressing cells, antagonist mode. inhibition, % at 4 µM. 0.39% of 140,000 active. AID 828; in the data active means inhibition above about 27%;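 further: cells stimulated with galanin 1-16 at roughly its EC80; 0% = agonist challenge control and 100% = basal control without agonist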
Target sequence (O43603 whole entry, looked up): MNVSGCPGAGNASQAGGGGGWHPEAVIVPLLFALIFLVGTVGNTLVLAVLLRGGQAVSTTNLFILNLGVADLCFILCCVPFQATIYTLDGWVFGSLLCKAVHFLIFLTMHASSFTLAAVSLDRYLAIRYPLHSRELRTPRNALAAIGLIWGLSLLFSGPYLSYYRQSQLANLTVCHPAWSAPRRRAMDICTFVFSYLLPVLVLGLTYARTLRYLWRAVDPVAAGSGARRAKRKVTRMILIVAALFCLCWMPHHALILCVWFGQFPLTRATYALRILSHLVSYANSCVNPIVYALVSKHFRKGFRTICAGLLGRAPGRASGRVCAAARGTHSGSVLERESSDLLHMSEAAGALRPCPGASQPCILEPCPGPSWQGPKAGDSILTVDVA
GALR2 ag: agonists of human galanin receptor 2 (GALR2). AID 803. 0.48% of 140,000 active. O43603. GALR2-expressing cells, agonist activation read-out. activation, % (no concentration beside the values); in the data active means activation above about 5%, passing the limit was not always enough;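 further: 0% = vehicle buffer wells and 100% = reference agonist at full effect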
EphB4 ephrin blk: blocks human EphB4 binding to ephrin-B2; P54760; 0.15% of 97,000 active; inhibition, % at 7 µM; EphB4 LBD / TNYL-RAW-Alexa532 peptide, fluorescence polarization; AID 720;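 active means inhibition above the screen-wide mean inhibition plus 3 SD, cut at about 15% in these data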;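 further: 0% = DMSO wells and 100% = excess unlabeled TNYL-RAW peptide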
S1P2 agonist: agonists of human S1P2 receptor | S1P2-expressing cell line, agonist reporter read-out | activation, % at 4.5 µM | 0.46% of 97,000 active | AID 729; in the data active means activation above about 16%;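 further: 0% = vehicle low control and 100% = maximal reference agonist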
An asterisk follows results filed as active; . = not tested or not shown; [ ] = remark or other dose.

SMILES	S1P2 blocker	HIV Rev-RRE inh	GALR2 blocker	GALR2 ag	EphB4 ephrin blk	S1P2 agonist
C=CCn1c(COc2cccc(C)c2)nnc1SCn1nnc2ccccc2c1=O	.	.	8	-1	.	.
CCc1ccc(C2=NN(c3ccc(S(N)(=O)=O)cc3)C(c3ccc(F)cc3)C2)cc1 (centres undefined)	-4	14	-18	39*	0	17*
C/C(=N\NC(=O)c1ccc(C)cc1C)c1ccc2c(c1)OCO2	.	.	-2	0	.	.
CN(C(=O)N1CCN(c2ccccn2)CC1)c1ccccc1	10	7	-2	-2	15*	-3
CCCn1c(-c2cc(OC)c(OC)c(OC)c2)nc2nc3ccccc3nc21	5	0	-10	-1	5	17*
Cc1nn(C(C)C(=O)NNC(=S)Nc2ccc(Cl)cc2)c(C)c1[N+](=O)[O-] (centres undefined)	-11	2	-23	0	1	1
CCn1cc(/C=C(/C#N)S(=O)(=O)c2ccccc2)cn1	7	3	4	-1	6	-6
CCc1ccc(NC(=O)N(Cc2ccco2)C(C)c2cccs2)cc1 (centres undefined)	9	13	6	-2	-2	41*
CC12CCCCC1N(O)C(=O)C(=O)N2O (centres undefined)	.	.	-7	-1	.	.
NC(=S)c1cc2ccc(O)cc2oc1=O	-52	22	-1	14*	3	38*
Cc1cc(/C=C2/SC(=S)N(c3cccc(Cl)c3)C2=O)c(C)n1-c1cccnc1	74*	39*	12	-2	2	-6
COC(=O)c1ccc(NC(=O)CSc2nccn2CCc2ccccc2)cc1	7	7	-9	-2	-7	-1
CCOc1ccc(C2C(C(=O)C3CC3)N3C=C(C#N)C=CC3C2(C#N)C#N)cc1 (centres undefined)	5	48*	-2	-1	-4	-1
CCNc1ccc2c(Cl)cc(=O)oc2c1	47*	5	16	6	-7	-5
Cc1ccc(Cl)cc1NC(=S)NCc1cccn1C	.	.	12	-1	.	.
Cc1ccc(Cn2c(CN(C)Cc3ccccc3)nc3c2c(=O)n(C)c(=O)n3C)cc1	-4	0	-12	1	-1	-1
CN(C)c1ccc(/C=C(\C#N)C(=O)Nc2nc3c(s2)CCN(Cc2ccccc2)C3)cc1	1	104*[fluorescence artefact?]	-1	0	3	-2
CCn1c(SCc2ccc(Cl)cc2)nc2nc3c(cc2c1=O)CCCC3	.	.	-4	-1	.	.
CC(C)OC(=O)c1c2nc3ccccc3nc2n2c1[nH]c(=O)c1ccccc12	-16	69*	0	0	0	-4
CCOC(=O)c1c(NC(=S)Nc2ccccc2)sc2c1CCN(CC)C2	22	121*[fluorescence artefact?]	10	0	-5	-3
CC(C)(C)c1ccc(C(=O)NNC(=O)c2cccc(Br)c2)cc1	21	15	-9	1	-1	23*
CCC(C)(C)NC(=O)/C=C/c1cnc2ccccc2n1	.	.	10	-1	.	.
O=C1S/C(=C/c2ccc(N3CCOCC3)o2)C(=O)N1Cc1ccc(F)cc1	7	115*[fluorescence artefact?]	-5	-2	-4	-6
O=C1N=C(N2CCCC2)CN1c1ccccc1	.	.	-6	-3	.	.
Cc1ccsc1C1C=C(c2cccc(Br)c2)Nc2ncnn21 (centres undefined)	-30	81*[fluorescence artefact?]	13	0	-8	-6
SMILES	S1P2 blocker	HIV Rev-RRE inh	GALR2 blocker	GALR2 ag	EphB4 ephrin blk	S1P2 agonist
CC1CN(C(=O)/C(C#N)=C2\N=C(NC(=O)c3ccccc3Cl)c3ccccc32)CC(C)O1 (centres undefined)	.	.	-17	-1	.	.
CC1=CC(C#N)(C#N)C(C#N)(C#N)C(c2ccccc2)N1 (centres undefined)	25	52*	16	-2	5	-2
CC(=O)NC1=NN(C(C)=O)C(C)(CCS(=O)(=O)c2ccc(Br)cc2)S1 (centres undefined)	.	.	-1	6.9*	.	.
COc1ccc2[nH]c(=O)c(CNc3cccc(C)c3)cc2c1	24	57*	19	-1	0	-3
CCOC(=O)Nc1ccc2c(c1)N(C(=O)CCN1CCOCC1)c1ccccc1S2=O (centres undefined)	29	5	41*	-2	0	-10
Cc1ccn2cc(-c3ccc(NC(=O)c4ccco4)cc3)nc2c1	.	.	13	-1	.	.
CCCCC1(C)OC(=O)C(=Cc2ccc(N(C)C)cc2)C(=O)O1 (centres undefined)	3	54*	-4	-1	0	-7
N=c1c(C(=O)NCc2ccc(F)cc2)cc2c(=O)n3ccccc3nc2n1CC1CCCO1 (centres undefined)	-43	29	-26	14*	-10	31*
COc1cc2c(cc1OC)-c1cc(NC3CCCCC3)nc(=O)n1CC2	-32	15	5	-1	-3	33*
Cc1ccc(C(=O)/C=C/c2ccc(Br)cc2)o1	-10	-3	11	-3	-4	-1
Fc1cccc2sc(Nc3nc4ccccc4s3)nc12	.	.	18	0	.	.
CCCCCC(=O)Nc1nc(C)c(-c2csc(Nc3cc(Cl)ccc3OC)n2)s1	-19	4	-19	1	-5	17*
O=C(CCCSc1nnnn1-c1ccccc1)c1ccc(F)cc1	9	15	-5	-2	0	-3
COc1ccccc1N=c1oc2cc(O)ccc2cc1C(=O)NCC1CCCO1 (centres undefined)	-16	32	-15	29*	-2	16
COCCCNc1c2c3c(cccc3[nH]c1=O)C(=O)c1ccccc1-2	-11	141*[fluorescence artefact?]	16	-3	48*[fluorescence artefact?]	-6
COc1ccc(-n2nnnc2S(=O)(=O)CC(=O)N2CCCCC2)cc1	53*	6	48*	-2	8	-10
CN(c1ccccc1C(=O)Nc1ccccc1C(=O)NCc1ccco1)S(C)(=O)=O	-5	1	1	-2	15*	-6
COCCn1c(=NC(=O)/C=C/c2ccccc2Cl)sc2cc(NC(C)=O)ccc21	.	.	-6	6.0*	.	.
C=CCn1c(=NC(=O)CC)n(C)c2ccccc21	.	.	-6	-1	.	.
CCCOc1ccc(N)cc1N	18	101*[fluorescence artefact?]	-1	-2	11	-9
O=C(NS(=O)(=O)Oc1cccc(Cl)c1Cl)OC[C@@H]1CCCN2CCCCC12 (some centres undefined)	.	.	0	-3	.	.
Cc1ccc(C2CC(=O)c3cnc(N4CCc5ccccc5C4)nc3C2)cc1 (centres undefined)	3	6	-5	-4	3	581*
O=S(=O)(c1ccc2ccccc2c1)N1CCN(C(=S)Nc2ccc(F)c(Cl)c2)CC1	.	.	14	-1	.	.
CCc1nnc(NC(=O)CSc2nc(-c3ccccc3)nc3ccccc23)s1	.	.	2	-1	.	.
COc1cc2c(cc1OC)-c1cc(NC3CCCCCCC3)nc(=O)n1CC2	-6	18	-15	1	5	50*
O=C(NCCc1ccccc1)C(NS(=O)(=O)c1cccc2nsnc12)c1ccccc1 (centres undefined)	.	.	-2	-1	.	.
CCC(C)NS(=O)(=O)c1ccc(NC(=O)c2c(-c3ccccc3)noc2C)cc1 (centres undefined)	0	11	1	-1	3	-6
O=C1N/C(=C/c2ccc(N3CCCC3)cc2)C(=O)N1c1ccccc1	.	.	16	2	.	.
Cc1c(CN(C)C(=O)/C=C/c2ccc([N+](=O)[O-])cc2)cnn1C	.	.	6	-2	.	.
O=C(NCc1ccco1)c1cnc2ccccn2c1=O	.	.	13	-1	.	.

Screening data: PubChem, The Scripps Research Institute Molecular Screening Center
